Most compounds without a hit are left out; they make up all but 3.1% or so of the library.
GalR3 antag = antagonists of human GalR3. O60755. 360,000 compounds, 0.44% hits. inhibition, % at 3 µM. HEK293 GalR3-CNG cAMP membrane potential fluorescence; galR3 body fused to GalR1 C-terminus;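 active = inhibition above the screen-wide average plus 3 SD, cut at about 13% in these data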;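 note: forskolin and galanin both at EC90 stimulate the cells; cAMP rise reported by CNG channel membrane potential dye signal; 0% = forskolin plus galanin with DMSO and 100% = forskolin alone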
OX1R antag-1 = antagonists of human orexin 1 receptor | O43613 | CHO/OX1R cells, Fluo-8 calcium fluorescence, orexin A | inhibition, % at 5 µM | 330,000 compounds, 0.43% hits;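 active = inhibition above its plate's threshold, mean inhibition of all tested compounds on the plate plus 3 SD, cut at about 37% in these data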;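 note: 0% = orexin A challenge wells and 100% = SB-334867-A antagonist wells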
Target sequence (O43613 whole entry, looked up): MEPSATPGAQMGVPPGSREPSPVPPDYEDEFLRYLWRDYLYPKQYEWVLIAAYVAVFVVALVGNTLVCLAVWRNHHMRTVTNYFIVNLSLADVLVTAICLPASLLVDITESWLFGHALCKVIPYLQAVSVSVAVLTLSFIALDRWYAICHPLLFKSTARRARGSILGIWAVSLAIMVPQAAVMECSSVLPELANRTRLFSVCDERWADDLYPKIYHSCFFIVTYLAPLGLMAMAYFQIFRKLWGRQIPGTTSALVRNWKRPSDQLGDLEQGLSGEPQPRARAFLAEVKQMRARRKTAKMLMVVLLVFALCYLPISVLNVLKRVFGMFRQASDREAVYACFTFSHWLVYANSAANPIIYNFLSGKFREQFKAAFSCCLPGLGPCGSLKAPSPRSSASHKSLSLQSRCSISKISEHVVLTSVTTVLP
CHO parental Ca = counter-screen: ATP calcium response change in parental CHO cells; parental CHO-K1, ATP-induced calcium, Fluo-8 fluorescence; inhibition, % at 5.6 µM; 330,000 compounds, 0.63% hits; AID 463079;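 active = inhibition above that plate's mean sample inhibition plus 3 SD, cut at about 26% in these data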;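 note: 0% = ATP-challenged DMSO wells and 100% = DMSO wells without ATP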
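Measured by: calcium-sensitive Fluo-8 fluorescence / Test system: CHO parental line / Controls: ATP-challenged DMSO wells low, unchallenged DMSO wells high / Measure: % inhibition / Compound: single nominal dose of 5.6 µM per compound / Replicates: single well per compound, no replicates / Reagent: ATP as calcium-mobilizing challenge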
OX1R antag-2 = OX1R (human) antagonism. O43613. OX1R-expressing cells, FRET antagonist read-out. inhibition, % at 6.6 µM. 330,000 compounds, 1.8% hits; in the data active = inhibition mostly above about 38%, no sharp cut-off; inactive = mostly below about 40%;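 note: 0% = agonist challenge alone and 100% = reference antagonist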
GPR7 antagonist = blocks human GPR7 receptor signaling; GPR7-expressing cells, fluorescence antagonist assay; inhibition, % at 4.4 µM; 290,000 compounds, 1.1% hits; AID 1861; in the data active = inhibition above about 16%, passing the limit was not always enough;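 note: cells stimulated with the agonist NPW; 0% = agonist with vehicle and 100% = vehicle without agonist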
Numbers without * were called inactive.

`CCOC(=O)C1=CN(Cc2cccc(Br)c2)S(=O)(=O)N(CC)C1C` (stereo not given) gave GalR3 antag -7, OX1R antag-1 8, CHO parental Ca -13 and OX1R antag-2 19.
Screening COc1cc(/C=N/NC(=O)c2ccc3c(c2)OCCO3)c(Br)c(Br)c1O returned GalR3 antag -1, OX1R antag-1 4, CHO parental Ca -15, OX1R antag-2 65* and GPR7 antagonist -1.
For Cc1ccccc1NC(=O)N(C)[C@H]1C[C@H]2c3[nH]c4c(-c5ccccc5)cccc4c3CCN2C(=O)[C@H]1[C@H](C)O the results were GalR3 antag -8.
COc1ccc(CNC(=O)[C@H](C)NC(=O)[C@@H]2Cc3ccccc3CN2)cc1 was read as GalR3 antag -5, OX1R antag-1 -15, CHO parental Ca 6, OX1R antag-2 8 and GPR7 antagonist -9.
Screening O=C1c2ccccc2-c2ccc(C(=O)N3CCOCC3)cc21 returned GalR3 antag -5, OX1R antag-1 -21, CHO parental Ca 4, OX1R antag-2 60* and GPR7 antagonist -4.
`Cc1ccc(NC(=O)c2ccccc2NC(=O)c2cccs2)cc1` gave GalR3 antag -7, OX1R antag-1 -25, CHO parental Ca -3, OX1R antag-2 21 and GPR7 antagonist -18.
CCOC(=O)C1=C(COC(=O)c2ccc([N+](=O)[O-])s2)NC(=O)NC1C (stereo not given) was read as GalR3 antag -1, OX1R antag-1 -18, CHO parental Ca 0 and OX1R antag-2 37*.
COc1ccc(CNC(=O)CSc2nc3ccccc3n2C(C)=O)cc1 was read as GalR3 antag -9, OX1R antag-1 -12, CHO parental Ca -10, OX1R antag-2 18 and GPR7 antagonist -10.
For CNc1ccccc1C(C)(C)c1cc(-c2cc(C)cc(C)c2)no1 the results were GalR3 antag 2, OX1R antag-1 -35, CHO parental Ca -8, OX1R antag-2 10 and GPR7 antagonist -13.
CNC(=O)COC(=O)/C=C/c1ccco1 was read as GalR3 antag 0, OX1R antag-1 -19, CHO parental Ca -13, OX1R antag-2 10 and GPR7 antagonist 1.
For COc1ccc(C(=O)Nc2nc3c(s2)Cc2cc(OC)ccc2-3)cc1 the results were GalR3 antag -3, OX1R antag-1 -20, CHO parental Ca -4, OX1R antag-2 15 and GPR7 antagonist -2.
Screening CCN(CC)c1ccc(-c2c(C#N)c(N)nc(OC)c2C#N)cc1 returned GalR3 antag 3, OX1R antag-1 5, CHO parental Ca 36*, OX1R antag-2 17 and GPR7 antagonist -8.
COC(=O)c1c(-c2ccccc2OC)sc2ccc(OC)cc12 was read as GalR3 antag -4, OX1R antag-1 0, CHO parental Ca -28 and OX1R antag-2 9.
`O=C(OCn1ncc(Cl)c(Cl)c1=O)c1ccc(F)cc1` gave OX1R antag-1 27, CHO parental Ca 32*, OX1R antag-2 10 and GPR7 antagonist -4.
For Cc1ccc(S(=O)(=O)n2nc(C)c(Br)c2C)c(C)c1C the results were GalR3 antag -1, OX1R antag-1 52*, CHO parental Ca 38, OX1R antag-2 47 and GPR7 antagonist -12.
Screening Cc1ccc([C@@H]2CC=C(C(=O)O)[C@H](c3ccc(F)cc3)N2S(=O)(=O)c2ccccc2C)cc1 returned GalR3 antag -6, OX1R antag-1 0, CHO parental Ca -8 and OX1R antag-2 57*.
`O=[N+]([O-])c1ccc(/C=[N+](\[O-])[C@@H]2CCCC[C@@H]2/[N+]([O-])=C/c2ccc([N+](=O)[O-])o2)o1` gave GalR3 antag -9, OX1R antag-1 -18, CHO parental Ca -8, OX1R antag-2 42* and GPR7 antagonist -12.
Screening CCc1nnc(N/N=C/c2c(Cl)cccc2Cl)n1N returned GalR3 antag -6, OX1R antag-1 -14, CHO parental Ca -4, OX1R antag-2 45* and GPR7 antagonist -3.
O=C(N/N=C/c1ccco1)c1ccc2nc[nH]c2c1 was read as GalR3 antag -8, OX1R antag-1 -8, CHO parental Ca -21, OX1R antag-2 3 and GPR7 antagonist -6.
`COc1ccc(-c2ccc(=O)n(Cc3c(F)cccc3Cl)n2)cc1` gave GalR3 antag -7, OX1R antag-1 -28, CHO parental Ca -28, OX1R antag-2 23 and GPR7 antagonist -16.
Screening COc1ccc(C2CC(c3ccccc3)=NN2C(=O)COC(=O)c2cc(S(=O)(=O)N3CCOCC3)ccc2F)cc1 (stereo not given) returned GalR3 antag 0, OX1R antag-1 -27, CHO parental Ca -5, OX1R antag-2 15 and GPR7 antagonist 21*.
For CCO/C(C)=N/n1c2nc3ccccc3nc2c2c(=O)n(CC(C)C)c(C)nc21 the results were GalR3 antag -3, OX1R antag-1 -26, CHO parental Ca -9, OX1R antag-2 73* and GPR7 antagonist 5.
`CCCCNC(=O)C[C@H]1C[C@@]2(C(=O)OC)C(=C[C@H](COCc3ccccc3)O[C@@H]2C)N(CCC2=CCCCC2)C1=O` gave GalR3 antag -7.
CCOC(=O)c1sc(NC(=O)c2ccco2)nc1C was read as GalR3 antag -2, OX1R antag-1 -9, CHO parental Ca -11 and OX1R antag-2 14.
`COc1ccccc1CNS(=O)(=O)c1ccc(-c2cc(C)no2)cc1` gave GalR3 antag -1, OX1R antag-1 12, CHO parental Ca -5, OX1R antag-2 66* and GPR7 antagonist 8.
For Cn1c(=O)c2c(nc(NNC(=O)C(F)(F)F)n2C)n(C)c1=O the results were GalR3 antag -3, OX1R antag-1 -7, CHO parental Ca 0, OX1R antag-2 7 and GPR7 antagonist -8.
For O=P(CCCCCCCCCP(=O)(c1ccccc1)c1ccccc1)(c1ccccc1)c1ccccc1 the results were GalR3 antag -5, OX1R antag-1 86*, CHO parental Ca 100*, OX1R antag-2 26 and GPR7 antagonist -3.
For CC1(C)CC(=O)C=C(Nc2ccc([N+](=O)[O-])cc2)C1 the results were GalR3 antag -9, OX1R antag-1 -16, CHO parental Ca -8, OX1R antag-2 29* and GPR7 antagonist -3.
N#CCc1nc(CSc2nc3ccccc3s2)cs1 was read as GalR3 antag 0, OX1R antag-1 4, CHO parental Ca -7, OX1R antag-2 7 and GPR7 antagonist 16*.
Cc1cccc(C)c1NC(=O)C1(N2C(=O)CC2c2ccccc2)CCCCC1 (stereo not given) was read as GalR3 antag 0, OX1R antag-1 -27, CHO parental Ca -19, OX1R antag-2 41 and GPR7 antagonist 18*.
`CC(C)(C)NC(=O)COC(=O)c1ccc(O)cc1` gave GalR3 antag -1, OX1R antag-1 -1, CHO parental Ca -5, OX1R antag-2 16 and GPR7 antagonist 16*.
CNC(=O)C1(c2ccccc2)CCCCC1 was read as GalR3 antag 5.
Cc1sc2ncnc(NCc3ccco3)c2c1C was read as GalR3 antag -5, OX1R antag-1 5, CHO parental Ca -10, OX1R antag-2 34 and GPR7 antagonist -13.
